The values below come from ChEMBL document CHEMBL4477241, “Structure-Activity Relationship Studies for Enhancer of Zeste Homologue 2 (EZH2) and Enhancer of Zeste Homologue 1 (EZH1) Inhibitors” (J Med Chem, 2016).

Test [1] has as its target Histone-lysine N-methyltransferase EZH2 (Homo sapiens, UniProt O75530+Q15022+Q15910). The test can be described thus: Inhibition of EZH2 histone methyltransferase activity of EZH2/EED/SUZ12 protein complex (unknown origin) using histone H3 peptide as substrate (21 to 44 residues) in presence of [3H]-S-adenosylmethionine after 2 hrs by scintillation proximity assay. A digest of the protocol: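 20 nM EZH2 trimeric complex with 2 μM 3H-SAM and 1 μM biotinylated H3(21–44) in 20 mM Tris-HCl pH 8, 5 mM DTT, 0.01% Triton X-100. Incubated 1 h at 23 °C, quenched with guanidine hydrochloride, then 2 h streptavidin flash-plate capture. Activity scaled between no-compound and no-enzyme counts.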
Background: Scintillation proximity formats need no separation of bound from free tracer.

Test [2] has as its target T1, Histone-lysine N-methyltransferase EZH1 (Homo sapiens, UniProt Q92800).
T1 sequence (Q92800 whole entry): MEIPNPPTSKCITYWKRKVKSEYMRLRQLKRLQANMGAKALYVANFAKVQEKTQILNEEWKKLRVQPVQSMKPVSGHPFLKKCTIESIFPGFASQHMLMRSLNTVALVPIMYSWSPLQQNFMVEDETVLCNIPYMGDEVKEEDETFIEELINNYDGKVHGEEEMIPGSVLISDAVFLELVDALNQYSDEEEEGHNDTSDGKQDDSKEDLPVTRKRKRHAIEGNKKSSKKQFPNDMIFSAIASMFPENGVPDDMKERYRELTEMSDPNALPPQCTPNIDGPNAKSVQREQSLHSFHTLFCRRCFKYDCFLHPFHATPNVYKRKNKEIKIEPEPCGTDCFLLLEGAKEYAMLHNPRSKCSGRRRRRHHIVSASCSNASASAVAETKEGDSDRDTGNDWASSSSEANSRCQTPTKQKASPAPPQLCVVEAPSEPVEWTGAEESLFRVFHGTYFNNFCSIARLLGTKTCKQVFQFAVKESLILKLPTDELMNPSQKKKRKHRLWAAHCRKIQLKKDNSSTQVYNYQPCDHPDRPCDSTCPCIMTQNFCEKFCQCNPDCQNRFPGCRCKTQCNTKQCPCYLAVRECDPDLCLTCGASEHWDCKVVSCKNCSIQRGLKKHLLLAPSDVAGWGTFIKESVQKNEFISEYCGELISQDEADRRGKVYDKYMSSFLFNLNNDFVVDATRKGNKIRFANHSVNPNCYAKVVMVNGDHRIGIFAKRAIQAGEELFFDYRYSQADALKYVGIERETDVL
As to the kind of experiment: Inhibition of EZH1 histone methyltransferase activity of EZH1/EED/SUZ12/RBBP4/AEBP2 protein complex (unknown origin) using histone H3 peptide as substrate (21 to 44 residues) in presence of [3H]-S-adenosylmethionine after 2 hrs by scintillation proximity assay. The method, boiled down: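 10 nM EZH1 pentameric complex with 4 μM 3H-SAM and 1 μM biotinylated H3(21–44) in 20 mM Tris-HCl pH 8, 5 mM DTT, 0.01% Triton X-100. Reaction run 1 h at 23 °C, stopped with guanidine hydrochloride, then captured 2 h on a streptavidin flash plate. Counts normalized to no-compound (100%) and no-enzyme (0%) controls.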

Sequence of Histone-lysine N-methyltransferase EZH2 (Q15910 whole entry, the tested form may be a part, one chain of several): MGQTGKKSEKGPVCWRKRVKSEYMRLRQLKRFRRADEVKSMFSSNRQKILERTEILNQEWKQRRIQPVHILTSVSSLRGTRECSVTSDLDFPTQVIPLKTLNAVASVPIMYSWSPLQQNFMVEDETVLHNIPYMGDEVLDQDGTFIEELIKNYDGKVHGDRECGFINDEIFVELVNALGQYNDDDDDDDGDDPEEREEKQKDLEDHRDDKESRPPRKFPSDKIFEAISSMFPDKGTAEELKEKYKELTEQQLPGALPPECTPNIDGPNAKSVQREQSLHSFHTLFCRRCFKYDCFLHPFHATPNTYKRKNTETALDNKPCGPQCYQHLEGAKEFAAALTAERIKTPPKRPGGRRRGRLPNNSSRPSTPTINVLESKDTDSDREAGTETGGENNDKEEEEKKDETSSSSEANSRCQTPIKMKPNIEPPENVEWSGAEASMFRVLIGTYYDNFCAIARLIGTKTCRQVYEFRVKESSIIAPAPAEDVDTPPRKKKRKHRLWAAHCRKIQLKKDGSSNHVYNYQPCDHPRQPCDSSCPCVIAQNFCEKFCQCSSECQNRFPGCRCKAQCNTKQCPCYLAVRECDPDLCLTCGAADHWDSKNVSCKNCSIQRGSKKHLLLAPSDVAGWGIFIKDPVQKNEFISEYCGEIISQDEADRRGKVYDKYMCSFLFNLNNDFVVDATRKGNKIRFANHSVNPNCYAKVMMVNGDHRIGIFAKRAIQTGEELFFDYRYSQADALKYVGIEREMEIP

One may read the IC50 as the midpoint of a concentration-inhibition curve. As for `CCCc1cc(C)[nH]c(=O)c1CNC(=O)c1cc(-c2ccc(N3CCN(C(C)C)CC3)nc2)cc2c1cnn2C(C)C`, in test [1], the IC50 is less than 10 nM.

Take `CCc1cc(C)c(CNC(=O)c2cc(-c3ccc(N4CCN(C(C)C)CC4)nc3)cc3c2cnn3C(C)C)c(=O)[nH]1`: the IC50 in test [1] is 73 nM; in test [2], more than 5000 nM.

With `CC(C)N1CCN(c2ccc(-c3cc(C(=O)NCc4ccc[nH]c4=O)c4cnn(C(C)C)c4c3)cn2)CC1`, the IC50 in test [1] and in test [2] was more than 5000 nM throughout.

Take `CCCc1cc(C)[nH]c(=O)c1CNC(=O)c1nn(C(C)C)c2ccc(-c3ccc(N4CCN(C(C)C)CC4)nc3)cc12`: the IC50 in test [1] and in test [2] was more than 5000 nM each time.

For `CCCc1cc(C)[nH]c(=O)c1CNC(=O)c1cc(-c2ccc(N3CCN(C(C)C)CC3)nc2)cc2nn(C(C)C)cc12`, the IC50 was 384 nM in test [1] and more than 2500 nM in test [2].

Regarding `CCCc1cc(C)[nH]c(=O)c1CNC(=O)c1cc(-c2ccc(N3CCN(C(C)C)CC3)nc2)cc2c1cnn2CC1CCC1`, the IC50 in test [1] was 57 nM; in test [2], more than 2500 nM.

In the case of `CCCc1cc(C)[nH]c(=O)c1CNC(=O)c1cc(-c2ccc(N3CCN(C(C)C)CC3)nc2)cc2c1cnn2C1CCCCC1`, in test [1], the IC50 was less than 10 nM.

On to `CCCc1cc(C)[nH]c(=O)c1CNC(=O)c1cc(-c2ccc(N3CCN(C(C)C)CC3)nc2)c2cnn(C(C)C)c2c1`, for which the IC50 in test [1] is 540 nM; in test [2], more than 5000 nM.

For the compound `CCCc1cc(C)[nH]c(=O)c1CNC(=O)c1nn(C(C)C)c2cc(-c3ccc(N4CCN(C(C)C)CC4)nc3)ccc12`, the IC50 in test [1] and in test [2] was more than 5000 nM in each case.

Regarding `Cc1[nH]c(=O)c(CNC(=O)c2cc(-c3ccc(N4CCN(C(C)C)CC4)nc3)cc3c2cnn3C(C)C)c(C)c1C`, the IC50 is 328 nM in test [1] and more than 5000 nM in test [2].

As to `CCCCC(CC)Cn1ncc2c(C(=O)NCc3c(CCC)cc(C)[nH]c3=O)cc(-c3ccc(N4CCN(C(C)C)CC4)nc3)cc21` (configuration not stated), the results for the IC50 in test [1] and in test [2] were 1110 nM and more than 5000 nM, respectively.

As to `CCCc1cc(C)[nH]c(=O)c1CNC(=O)c1cc(-c2ccc(N3CCN(C(C)C)CC3)nc2)cc2c1cnn2CCCCCCO`, the results for the IC50 in test [1] and in test [2] were 25 nM and 394 nM, respectively.

Consider `Cc1cc(C)c(CNC(=O)c2cc(-c3ccc(N4CCN(C(C)C)CC4)nc3)cc3c2cnn3C(C)C)c(=O)[nH]1`, for which, in test [2], the IC50 was more than 2500 nM.

For the compound `Cc1[nH]c(=O)c(CNC(=O)c2cc(-c3ccc(N4CCN(C(C)C)CC4)nc3)cc3c2cnn3C(C)C)c2c1CCC2`, the results for the IC50 in test [1] and in test [2] were 32 nM and more than 2500 nM, respectively.

As to `CCC(C)c1cc(C)c(CNC(=O)c2cc(-c3ccc(N4CCN(C(C)C)CC4)nc3)cc3c2cnn3C(C)C)c(=O)[nH]1` (configuration not stated), the IC50 is 32 nM in test [1] and more than 1250 nM in test [2].

On to `CCCc1cc(C)[nH]c(=O)c1CNC(=O)c1cc(-c2ccc(N3CCN(C(C)C)CC3)nc2)cc2c1cnn2C1CCCCCC1`, for which the IC50 is 117 nM in test [1] and more than 2500 nM in test [2].

Turning to `CCCc1cc(C)[nH]c(=O)c1CNC(=O)c1cc(-c2ccccc2)cc2c1cnn2C(C)C`, the figures for the IC50 in test [1] and in test [2] were 41 nM and more than 1250 nM, respectively.

In the case of `CCCc1cc(C)[nH]c(=O)c1CNC(=O)c1cnn2c(-c3ccc(N4CCN(C(C)C)CC4)nc3)cccc12`, the IC50 in test [1] and in test [2] was more than 5000 nM each time.

In the case of `Cc1[nH]c(=O)c(CNC(=O)c2cc(-c3ccc(N4CCN(C(C)C)CC4)nc3)cc3c2cnn3C(C)C)c2c1CCCC2`, the IC50 in test [1] and in test [2] was more than 2500 nM in each case.

For the compound `CCCc1cc(C)[nH]c(=O)c1CNC(=O)c1cc(-c2ccc(N3CCN(C(C)C)CC3)nc2)cc2c1cnn2C(C)(C)C`, the IC50 in test [1] was less than 10 nM; in test [2], 127 nM.

Turning to `CCCc1cc(C)[nH]c(=O)c1CNC(=O)c1cc(-c2ccc(N3CCN(C(C)C)CC3)nc2)cc2c1cnn2C`, the IC50 was 190 nM in test [1] and more than 2500 nM in test [2].

As to `CCCc1cc(C)[nH]c(=O)c1CNC(=O)c1cc(-c2ccccn2)cc2c1cnn2C(C)C`, the IC50 came out at 24 nM in test [1] and 681 nM in test [2].

For `Cc1cc(O)c(CNC(=O)c2cc(-c3ccc(N4CCN(C(C)C)CC4)nc3)cc3c2cnn3C(C)C)c(=O)[nH]1`, the IC50 in test [1] and in test [2] was more than 10000 nM in each case.

Turning to `CC(C)N1CCN(c2ccc(-c3cc(C(=O)NC4CC(C)(C)NC(C)(C)C4)c4cnn(C(C)C)c4c3)cn2)CC1`, the IC50 in test [1] and in test [2] was more than 10000 nM in each case.

Turning to `CCCc1cc(C)[nH]c(=O)c1CNC(=O)c1cc(-c2ccc(N3CCN(C(C)C)CC3)nc2)cc2c1cnn2C(CC)CC`, the values for the IC50 in test [1] and in test [2] were less than 10 nM and 126 nM, respectively.

For `CCc1c(C)c[nH]c(=O)c1CNC(=O)c1cc(-c2ccc(N3CCN(C(C)C)CC3)nc2)cc2c1cnn2C(C)C`, the IC50 was 1020 nM in test [1] and more than 5000 nM in test [2].

Turning to `Cc1cc(CC(C)C)c(CNC(=O)c2cc(-c3ccc(N4CCN(C(C)C)CC4)nc3)cc3c2cnn3C(C)C)c(=O)[nH]1`, the IC50 in test [1] was less than 10 nM; in test [2], 211 nM.

Consider `CCCc1cc(C)[nH]c(=O)c1CNC(=O)c1cc(-c2ccc(F)cc2)cc2c1cnn2C(C)C`, for which the IC50 was 48 nM in test [1] and more than 1250 nM in test [2].

Turning to `CCCc1cc(C)[nH]c(=O)c1CNC(=O)c1cc(-c2ccc(N3CCN(CC)CC3)nc2)cc2c1cnn2C(C)C`, the figures for the IC50 in test [1] and in test [2] were less than 10 nM and 88 nM, respectively.

On to `Cc1cc(C(C)C)c(CNC(=O)c2cc(-c3ccc(N4CCN(C(C)C)CC4)nc3)cc3c2cnn3C(C)C)c(=O)[nH]1`, for which the IC50 in test [1] is less than 10 nM; in test [2], 320 nM.

As to `CCCc1cc(C)[nH]c(=O)c1CNC(=O)c1cc(-c2ccc(N3CCN(C(C)C)CC3)nc2)cc2c1cnn2C1CCCC1`, the results for the IC50 in test [1] and in test [2] were less than 10 nM and 108 nM, respectively.

`CCCc1cc(C)[nH]c(=O)c1CNC(=O)c1cc(-c2ccc(N3CCN(C(C)C)CC3)nc2)cc2c1cnn2CC1CCCCC1`: the values for the IC50 in test [1] and in test [2] were 697 nM and more than 2500 nM, respectively.

In the case of `Cc1cc(C(C)(C)C)[nH]c(=O)c1CNC(=O)c1cc(-c2ccc(N3CCN(C(C)C)CC3)nc2)cc2c1cnn2C(C)C`, the IC50 in test [1] and in test [2] was more than 10000 nM in each case.

`CCCc1cc(C)[nH]c(=O)c1CNC(=O)c1cc(-c2ccc(C(F)(F)F)cc2)cc2c1cnn2C(C)C`: the results for the IC50 in test [1] and in test [2] were 66 nM and more than 1250 nM, respectively.

Take `Cc1cc(C2CCCC2)c(CNC(=O)c2cc(-c3ccc(N4CCN(C(C)C)CC4)nc3)cc3c2cnn3C(C)C)c(=O)[nH]1`: the IC50 in test [1] was less than 10 nM; in test [2] it was 86 nM.

Consider `CCCc1cc(C)[nH]c(=O)c1CNC(=O)c1cc(-c2ccc(N3CCN(C(C)C)CC3)nc2)cc2c1cnn2CC1CCCC1`, for which the IC50 in test [1] is 149 nM; in test [2], more than 2500 nM.

Regarding `CCCc1cc(C)[nH]c(=O)c1CNC(=O)c1cn2ccc(-c3ccc(N4CCN(C(C)C)CC4)nc3)cc2n1`, the IC50 in test [1] and in test [2] was more than 10000 nM throughout.

As for `CCCc1cc(C)[nH]c(=O)c1CNC(=O)c1cc(-c2ccc(N3CCN(C(C)C)CC3)nc2)cc2c1cnn2Cc1ccccc1`, the IC50 was 280 nM in test [1] and more than 5000 nM in test [2].

`CCCc1cc(C)[nH]c(=O)c1CNC(=O)c1cc(-c2ccc(N3CCN(C(C)C)CC3)nc2)cc2c1cnn2CCC1CCCCC1`: the IC50 was more than 1250 nM in test [1] and more than 2500 nM in test [2].

In the case of `Cc1ncc(CNC(=O)c2cc(-c3ccc(N4CCN(C(C)C)CC4)nc3)cc3c2cnn3C(C)C)c(=O)[nH]1`, the figures for the IC50 in test [1] and in test [2] were more than 2300 nM and more than 10000 nM, respectively.

For the compound `CCCc1cc(C)[nH]c(=O)c1CNC(=O)c1cccn2c(-c3ccc(N4CCN(C(C)C)CC4)nc3)cnc12`, the IC50 in test [1] and in test [2] was more than 5000 nM throughout.

In the case of `CC(C)N1CCN(c2ccc(-c3cc(C(=O)NCc4cnc[nH]c4=O)c4cnn(C(C)C)c4c3)cn2)CC1`, the IC50 in test [1] and in test [2] was more than 10000 nM each time.

For the compound `Cc1cc(-c2ccccc2)[nH]c(=O)c1CNC(=O)c1cc(-c2ccc(N3CCN(C(C)C)CC3)nc2)cc2c1cnn2C(C)C`, the IC50 in test [1] and in test [2] was more than 10000 nM in each case.

For the compound `Cc1[nH]c(=O)[nH]c(=O)c1CNC(=O)c1cc(-c2ccc(N3CCN(C(C)C)CC3)nc2)cc2c1cnn2C(C)C`, the IC50 in test [1] and in test [2] was more than 10000 nM throughout.

As for `CCCc1cc(C)[nH]c(=O)c1CNC(=O)c1cc(-c2ccc(N3CCNCC3)nc2)cc2c1cnn2C(C)C`, the IC50 is less than 10 nM in test [1] and 60 nM in test [2].
